Experiments:
[1] = target: T1, RePC (Rhizobium etli pyruvate carboxylase) (Rhizobium etli, UniProt Q2K340); experiment: malate dehydrogenase-coupled pyruvate carboxylation assay, global fit; assay type: biochemical
T1 sequence (Q2K340 1-1154): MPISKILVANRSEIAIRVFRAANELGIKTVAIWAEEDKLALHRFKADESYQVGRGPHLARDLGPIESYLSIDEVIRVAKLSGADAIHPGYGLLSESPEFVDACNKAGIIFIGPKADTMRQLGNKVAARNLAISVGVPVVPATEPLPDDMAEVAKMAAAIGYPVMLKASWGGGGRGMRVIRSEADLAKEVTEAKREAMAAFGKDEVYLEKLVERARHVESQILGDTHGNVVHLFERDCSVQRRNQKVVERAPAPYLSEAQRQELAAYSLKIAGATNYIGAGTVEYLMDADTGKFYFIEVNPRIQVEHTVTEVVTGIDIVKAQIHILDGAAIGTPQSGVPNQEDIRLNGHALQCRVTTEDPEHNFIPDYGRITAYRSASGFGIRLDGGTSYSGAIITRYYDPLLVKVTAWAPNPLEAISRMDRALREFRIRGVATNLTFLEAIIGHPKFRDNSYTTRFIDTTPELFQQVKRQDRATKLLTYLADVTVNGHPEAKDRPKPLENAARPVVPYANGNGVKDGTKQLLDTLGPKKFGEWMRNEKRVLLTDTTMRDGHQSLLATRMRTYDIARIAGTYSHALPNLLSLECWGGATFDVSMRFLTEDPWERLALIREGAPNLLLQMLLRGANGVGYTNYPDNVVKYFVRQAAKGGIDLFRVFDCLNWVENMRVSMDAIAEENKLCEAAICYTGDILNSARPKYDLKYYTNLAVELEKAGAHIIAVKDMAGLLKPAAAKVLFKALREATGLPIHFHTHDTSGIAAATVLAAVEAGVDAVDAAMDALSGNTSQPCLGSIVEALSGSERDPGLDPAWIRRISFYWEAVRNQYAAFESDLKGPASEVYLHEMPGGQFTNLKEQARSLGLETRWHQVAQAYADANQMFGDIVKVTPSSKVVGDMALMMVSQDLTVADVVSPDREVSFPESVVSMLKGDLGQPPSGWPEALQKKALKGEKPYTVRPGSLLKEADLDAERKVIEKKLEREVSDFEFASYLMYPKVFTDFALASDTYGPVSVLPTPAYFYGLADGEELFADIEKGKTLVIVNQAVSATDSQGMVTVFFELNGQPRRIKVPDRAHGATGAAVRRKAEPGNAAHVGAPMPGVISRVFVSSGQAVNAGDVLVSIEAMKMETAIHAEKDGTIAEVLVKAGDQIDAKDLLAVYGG

[2] = target: T1, RePC (Rhizobium etli pyruvate carboxylase); experiment: malate dehydrogenase-coupled pyruvate carboxylation assay; assay type: biochemical
Outline: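 N-terminally His-tagged R. etli enzyme, expressed in E. coli BL21(DE3). NADH oxidation followed, with oxaloacetate converted to malate by 5 units of malate dehydrogenase. Run at 30 °C in 0.1 M Tris-HCl pH 7.8 with 20 mM NaHCO3, 6 mM MgCl2, 1 mM MgATP, 0.2 mM NADH and 10 mM pyruvate. Activator varied 0–150 μM at 0–8 mM L-aspartate. kapp = initial velocity/enzymic biotin. Hill-equation nonlinear least-squares fit gives the activation constant.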

| Ki [1] [mM] | EC50 [2] [µM] | SMILES |
| --- | --- | --- |
| 1.26 ± 0.08 | – | N[C@@H](CC(=O)O)C(=O)O [L-aspartate] |
| – | 7.3 ± 0.9 | CC(=O)SCCNC(=O)CCNC(=O)[C@H](O)C(C)(C)COP(=O)(O)OP(=O)(O)OC[C@H]1O[C@@H](n2cnc3c(N)ncnc32)[C@H](O)[C@@H]1OP(=O)(O)O [acetyl-CoA] |

— publication PMC4238798 (Biochemistry, 2014)
